Compound activity from PubChem.
The list is not random: actives were taken first. Their share in the collection is about 5.1%.
STAT1 inh = STAT1 signaling inhibitors, primary screen, cell-based, HTS, luciferase reporter | NIH 3T3 STAT1-luciferase reporter, IFN-gamma, luminescence | 200,000 compounds, 0.35% hits | inhibition, % at 5.5 µM | AID 920, 2007;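 active means inhibition above a set limit, the mean inhibition across all tested compounds plus 3 SD, cut at about 34% in these data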;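 further: 0% = IFN-gamma with DMSO and 100% = IFN-gamma with 300 µM nifuroxazide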
NF-kB neuron act = activators of NF-kB expression in neurons, primary screen, cell-based, HTS; 190,000 compounds, 1.6% hits; fold change at 12.5 µM; AID 1239, 2008; human neuronal cells, NF-kB reporter expression; hits give high values; in the data active means fold change above about 3.3
STAT3 activator = IL-6 driven STAT3 reporter potentiators, primary screen, U3A cells, luciferase, luminescence, MLSCN library | IL-6 STAT3-luciferase reporter; 100% = signal with IL-6 EC80 alone | activation (% of control), % at 5.6 µM | 190,000 compounds, 0.91% hits | AID 871, 2007;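 active means activation above the screen-wide mean of compound activation plus 3 SD, cut at about 130% in these data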;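 further: 0% = background luminescence of wells with medium and substrate only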
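Material: human STAT1-deficient U3A cells with stable STAT3-luciferase reporter / Probe or stimulus: IL-6 stimulus at 33 ng/mL final / Schedule: 1 h compound pre-exposure, 6 h IL-6 stimulation, 37 °C / Technique: luminescence / Read-out basis: percent of IL-6-only median luminescence / Control set: IL-6-only high control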
STAT3 blocker = IL-6 driven STAT3 reporter inhibitors, primary screen, U3A cells, luciferase, luminescence, MLSCN library | 190,000 compounds, 0.89% hits | IL-6 STAT3-luciferase reporter; host cell line lacks STAT1 | inhibition, % at 5.5 µM;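 active means inhibition above the mean inhibition across all screened compounds plus 3 SD, cut at about 44% in these data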;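 further: 0% = DMSO only wells and 100% = 100 µM nifuroxazide control wells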
APP 5'UTR act = activators of APP 5'UTR luciferase reporter, primary screen, SH-SY5Y cells. SH-SY5Y APP 5'UTR luciferase reporter, luminescence; zero percent = DMSO vehicle wells. 190,000 compounds, 1% hits. activation, % at 2 µM;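 active means activation above a set limit, based on mean plus 3 SD of controls, cut at about 140% in these data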
STAT1 activator = STAT1 signaling activators, primary screen, cell-based, HTS, luciferase reporter | NIH 3T3 STAT1-luciferase reporter, IFN-gamma, luminescence; 100% = IFN-gamma alone, no compound | activation (% of control), % at 5.5 µM | 200,000 compounds, 2.6% hits;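 active means activation above the screen-wide mean activation plus 3 SD, cut at about 130% in these data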;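 further: raw ratio to IFN-gamma control signal so 100% means no change and 0% no light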
Starred values were filed as active, the others as inactive; . = not tested or not shown.

SMILES	STAT1 inh	NF-kB neuron act	STAT3 activator	STAT3 blocker	APP 5'UTR act	STAT1 activator
N/C(=N\OC(=O)c1ccc(Cl)cc1Cl)c1ccccn1	89*	1	28	86*	32	17
CCC(=O)Nc1ccc(NC(=O)c2ccco2)cc1	-34	1.9	96	8	40	131*
C=CCN1C(=O)C(CC(=O)Nc2ccccc2)N(Cc2ccccn2)C1=S (stereo not given)	2	0.81	102	0	-5	98
CC(C)CC1=NN(C(=O)c2ccco2)C(O)(C(F)(F)F)C1 (stereo not given)	-1	1.1	105	0	9	99
Oc1csc(Cc2nc(-c3ccc(-c4ccccc4)cc3)cs2)n1	-8	1.1	117	-12	50	107
O=C(NCc1cccs1)C(=O)NCC1OCCCN1S(=O)(=O)c1ccccc1 (stereo not given)	0	0.91	103	-1	-1	100
Brc1ccc(OCc2cn3ccccc3n2)cc1	-50	4.6*	73	38	140*	147*
O=C(/C=C/c1ccccc1F)c1cccc([N+](=O)[O-])c1	-6	1.2	114	-15	22	105
CCN1/C(=C/C=C/c2oc3ccc(-c4ccccc4)cc3[n+]2CC)Oc2ccc(-c3ccccc3)cc21	60*	0.29	56	54*	-74	44
O=C(Oc1ccccc1)c1cc2ccccc2o1	2	0.92	103	2	-4	98
Cc1noc(N)c1C1(O)C(=O)Nc2c(Cl)cc(Cl)cc21 (stereo not given)	-1	1.2	104	0	7	100
C=CCN1C(=O)c2cccc3c(N4CCCCC4)ccc(c23)C1=O	-30	1.6	95	8	28	126
Cc1ccccc1OCc1nnc2c3cnn(C)c3ncn12	-43	2	99	7	12	139*
Cc1cccc(NC(=O)CN2NS(=O)(=O)c3ccccc3C2=O)c1	-1	1.1	95	6	6	101
S=c1[nH]nc(-c2cccs2)n1/N=C/c1c(Cl)cccc1Cl	1	1.1	99	3	2	98
C/C=C/COC(=O)c1[nH]c2c(c1C)C(=O)CC(c1ccco1)C2 (stereo not given)	15	1.9	102	3	-95	87
COC(=O)C(C)n1cnc2c(cnn2-c2ccc(Cl)cc2)c1=O (stereo not given)	-32	1.2	98	8	6	129*
COc1ccc2c3c(cccc13)C(=O)N(O)C2=O	3	7.1*	113	-13	-10	97
CCOC(=O)C[N+](CC)(CC)CC#Cc1ccccc1	2	0.89	83	23	5	98
O=C(NCC1CCCO1)C1CC(c2ccccc2Cl)=NO1 (stereo not given)	-2	1.5	100	0	0	101
O=C(/C=C/Nc1cccc([N+](=O)[O-])c1)c1cccs1	-43	7.5*	146*	-54	184*	139*
CCOC(=O)/C(=C\c1ccc(OC(F)F)cc1)C1=Nn2c(nnc2-c2ccc(Cl)cc2)SC1	5	8.3*	98	5	-34	96
O=C(O)c1ccc(-c2ccccc2Cl)o1	3	0.96	100	2	0	98
CCOc1ccc(OCc2cccc(C(=O)N3CCOCC3)c2)cc1	82*	3.4*	17	96*	-48	24
COC(=O)NC1(C(F)(F)F)C(=O)Nc2c1c(=O)n(C)c(=O)n2C (stereo not given)	-6	0.89	106	-2	2	103
SMILES	STAT1 inh	NF-kB neuron act	STAT3 activator	STAT3 blocker	APP 5'UTR act	STAT1 activator
Cc1ccc2nc(SCC(=O)c3c(N)n(C)c(=O)n(C)c3=O)[nH]c2c1	6	0.89	94	8	3	94
CC(=O)Nc1cccc(-c2csc(N)n2)c1	0	.	100	6	-20	101
Cc1ccc(/C=N/Nc2cccc(C(=O)O)c2)s1	22	14*	116	-16	38	81
CC(C)(C)C(=O)c1sc(Nc2ccccc2)nc1N	-54	3.8*	110	-9	64	150*
CCOc1ccc(N(Cc2ccccc2F)C2=NC3CS(=O)(=O)CC3S2)cc1 (stereo not given)	-3	1.1	96	9	2	102
Oc1ccc(/C=N/Nc2ccccc2)cc1	10	1.3	101	2	-2	90
O=C(/C=C/c1ccco1)Nc1ccc2c(c1)OCCO2	-5	9.2*	69	41	156*	103
CCOc1ncccc1C(=O)OCC(=O)c1cc(C)n(Cc2ccco2)c1C	-20	4.6*	99	6	164*	118
O=C(c1ccccc1)c1nnc(-c2ccccc2F)o1	-16	9.8*	90	16	90	115
Cc1cc(C)cc(N(C(=O)CNC(=O)c2cccs2)C(C(=O)NC2CCCC2)c2cccnc2)c1 (stereo not given)	36*	1.2	95	12	-1	68
Brc1ccc(-c2nc(-c3ccncc3)no2)o1	-38	2.1	97	5	25	126
O=C(CSc1nncs1)NC(=O)NC1CCCC1	-14	1.1	105	4	15	111
Cc1ccc(C(=O)N2N=C(CC(C)C)CC2(O)C(F)(F)F)o1 (stereo not given)	4	1.4	97	6	4	96
Cc1ccnc(N(C(=O)c2cccs2)C(=O)c2cccs2)c1	-30	2.3	99	5	68	128
CCC(=O)Nc1ccc(Cl)c(NC(=O)c2c(OC)cccc2OC)c1	-4	1.2	100	5	-7	101
CC(C)(C)NC(=S)NCCc1ccccc1	-33	2	104	-9	78	130*
CCOC(=O)c1sc(NC(=O)COC(=O)CNC(=O)C2CCCCC2)c(C(=O)OCC)c1C	-2	0.99	98	6	16	101
CCCCOc1ccc(NC(=S)Nc2cc(C)nc(SCCCC)n2)cc1	-2	1.2	95	7	4	101
Cc1ccc(NC(=O)c2c(O)c3ccccc3n(C)c2=O)nc1	5	2	135*	-33	38	96
Cc1cc(NC(=S)Nc2ccc(C)c(Cl)c2)n[nH]1	-34	2.2	104	0	40	128
FC(F)(F)c1ccc(Nc2nnnc3ccccc23)cc1	-23	1.6	101	10	29	120
COc1ccc(CN2CCN(Cc3cccn3-c3ncccn3)CC2CCO)c(C)c1C (stereo not given)	-13	1.2	94	11	-3	110
COc1cccc(NC2SC(=O)N(c3ccccc3)C2=O)c1 (stereo not given)	-17	4.1*	111	-13	14	117
